Laboratory results as given in PubChem BioAssay AID493019 (Circadian Research, Kay Laboratory, University of …, 2011).

Tests used:
[1] = target: Mitogen-activated protein kinase 1 (Homo sapiens) (UniProt P28482); experiment: circadian period lengthening and CKI inhibition, late-stage follow-up, mechanism study for circadian clock modulator project, cell-based, U2OS Bmal1-dLuc, CKIdelta, CKIalpha, ERK2, CDK7 (AID 493019); conditions: U2OS Bmal1-dLuc circadian period lengthening, luminescence; measured here: ERK2 in vitro kinase
In short: (§1)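 System: U2OS osteosarcoma cells carrying Bmal1-dLuc reporter, plus in vitro kinases / Also added: ATP at 5 µM final in kinase reactions / Compound dosing: 10-point dilutions for period assay / Times: reporter 5 days, kinases 3 h, 30 °C / Detection: luciferase luminescence every 100 min, Kinase-Glo residual-ATP luminescence for kinases / Read-out: Period-lengthening concentrations and kinase IC50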

[2] = target: Casein kinase I isoform delta (Homo sapiens) (UniProt P48730); experiment: as above; conditions: U2OS Bmal1-dLuc circadian period lengthening, luminescence; for IC50: measured here: CKIdelta in vitro kinase
In short: as §1

[3] = target: Casein kinase I isoform alpha (Homo sapiens) (UniProt P48729); experiment: as above; conditions: U2OS Bmal1-dLuc circadian period lengthening, luminescence; for IC50: measured here: CKIalpha in vitro kinase
In short: as §1

[4] = test system: U2OS Bmal1-dLuc circadian period lengthening, luminescence; experiment: as above
In short: as §1

[5] = as above; conditions: U2OS Bmal1-dLuc circadian period lengthening, luminescence; for EC (10 h period change): measured here: 10 h period lengthening; for EC (15 h period change): measured here: 15 h period lengthening
In short: as §1

[6] = target: Cyclin-dependent kinase 7 (Homo sapiens) (UniProt P50613); experiment: as above; conditions: U2OS Bmal1-dLuc circadian period lengthening, luminescence; measured here: CDK7 in vitro kinase
In short: as §1

IC50 [1]	IC50 [2]	IC50 [3]	IC50 [6]	EC50 ([2]; measured here: CKIdelta cell PER1 degradation)	EC50 ([3]; measured here: CKIalpha cell PER1 degradation)	SMILES	EC (5 h period change) [4]	EC (10 h period change) [5]	EC (15 h period change) [5]
160 µM	21 µM	23 µM	29 µM	–	–	CC(C)n1cnc2c(NCc3ccccc3)ncnc21	4400 nM	17 µM	38 µM
52 µM	8.8 µM	5.6 µM	29 µM	9.7 µM	9.2 µM	CC(C)n1cnc2c(NCc3cccc(C(F)(F)F)c3)ncnc21	1500 nM	5.7 µM	13 µM
